Laboratory results published in article PMC7913687 (Nucleic Acids Research, 2021).
Values belong to the molecule of their own block, whether it stands above or below them.

Key:
[1] = test system: t^6A formation by TsaC, TsaB, TsaD and TsaE; experiment: In vitro HPLC assay for t^6A formation, overall; assay type: biochemical, Escherichia coli; conditions: for Km: read-out: Km, overall reaction, apparent, amino acid as variable substrate; for k cat, overall reaction: named ligand as variable substrate
[2] = molecular target: overall reaction (TsaC, TsaB, TsaD and TsaE) (Escherichia coli, UniProt P05852+P45748); experiment: Inhibition of t6A formation in the full TsaBCDE reaction; assay type: biochemical; conditions: read-out: IC50 (μM) Overall reaction
Sequence of overall reaction (TsaC, TsaB, TsaD and TsaE) (P76256 whole entry, one chain of several): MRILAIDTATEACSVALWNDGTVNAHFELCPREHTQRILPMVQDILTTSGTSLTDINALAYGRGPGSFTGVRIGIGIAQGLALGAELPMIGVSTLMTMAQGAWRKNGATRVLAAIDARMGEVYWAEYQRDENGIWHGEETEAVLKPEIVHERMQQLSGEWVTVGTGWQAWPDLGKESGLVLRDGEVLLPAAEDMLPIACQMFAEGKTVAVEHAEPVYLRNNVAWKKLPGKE
Sequence of overall reaction (TsaC, TsaB, TsaD and TsaE) (P05852 whole entry, one chain of several): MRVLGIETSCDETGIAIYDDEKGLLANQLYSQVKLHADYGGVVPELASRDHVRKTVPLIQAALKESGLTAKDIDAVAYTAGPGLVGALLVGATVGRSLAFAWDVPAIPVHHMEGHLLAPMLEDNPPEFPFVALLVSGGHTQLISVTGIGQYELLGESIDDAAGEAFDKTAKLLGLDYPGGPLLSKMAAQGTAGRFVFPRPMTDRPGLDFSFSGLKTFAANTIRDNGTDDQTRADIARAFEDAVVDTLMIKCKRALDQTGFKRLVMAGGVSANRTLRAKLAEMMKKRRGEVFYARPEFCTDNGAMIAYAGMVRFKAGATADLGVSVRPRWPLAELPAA
Method in brief: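 Full reaction: 50 mM MOPS pH 7.5, 20 mM NaHCO3, 25 mM KCl, 1 mM ATP, L-Thr (0.6 mM per footnote; 1 mM in text), 10 μM unmodified E. coli tRNALys, 1 μM each TsaB/C/D/E. Variable test compound; ATP-started; 23 °C, 5 min; EDTA quench, G-50 desalting, nuclease P1/alkaline phosphatase digest. Isocratic C18 HPLC quantifies t6A at 260 nm. IC50 from near-initial rates.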

EcTsaBDE complex = conditions: read-out: Km for TsaE-catalyzed ATPase activity; cited from earlier work
TsaC = molecular target: T1, TsaC (Escherichia coli, UniProt P45748); experiment: TsaC reaction; assay type: biochemical; conditions: named ligand as variable substrate
T1 sequence (P45748 1-190): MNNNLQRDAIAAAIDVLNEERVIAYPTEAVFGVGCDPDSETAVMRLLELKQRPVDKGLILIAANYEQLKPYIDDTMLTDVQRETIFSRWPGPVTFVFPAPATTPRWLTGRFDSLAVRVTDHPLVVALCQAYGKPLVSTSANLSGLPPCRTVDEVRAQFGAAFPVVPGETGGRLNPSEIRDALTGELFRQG
Method in brief: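 Enzyme, with the other components and any inhibitor, preincubated 2 min at 23°C, then started with ATP. After 1 min at 23°C, injected directly onto C18 HPLC (isocratic 50 mM potassium phosphate pH 6, 1% acetonitrile). TC-AMP read by UV at 260 nm. […], measured near initial rates.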

EcTsaBDE = EcTsaBDE (Escherichia coli, UniProt P05852); experiment: Isolated second step of t^6A formation; assay type: biochemical
Sequence of EcTsaBDE (P05852 whole entry): as the sequence (P05852 whole entry, one chain of several) above
Sequence of EcTsaBDE (P76256 whole entry partner): as the sequence (P76256 whole entry, one chain of several) above

[3] = test system: aspartate and ornithine transcarbamoylases; conditions: cited from earlier work
[4] = test system: Nc1ncnc2c1ncn2[C@@H]1O[C@H](COP(=O)(O)OP(=O)(O)OP(=O)(O)O)[C@@H](O)[C@H]1O; experiment: purified protein, by the assay type; conditions: pH 6.0; 23.0 °C
C[C@@H](O)[C@H](N)C(=O)O = experiment: purified protein, by the assay type; conditions: pH 6.0; 23.0 °C
[5] = molecular target: Escherichia coli TsaBD heterodimer, preformed from fluorescently labelled His6-TsaD and unlabelled TsaB (Escherichia coli) (UniProt P05852); experiment: MST
Sequence of Escherichia coli TsaBD heterodimer, preformed from fluorescently labelled His6-TsaD and unlabelled TsaB (Escherichia coli) (P05852 whole entry, chain 1 of 2): as the sequence (P05852 whole entry, one chain of several) above
Sequence of Escherichia coli TsaBD heterodimer, preformed from fluorescently labelled His6-TsaD and unlabelled TsaB (Escherichia coli) (P76256 whole entry, chain 2 of 2, further chain): as the sequence (P76256 whole entry, one chain of several) above

Molecule: Nc1ncnc2c1ncn2[C@@H]1O[C@H](COP(=O)(O)OP(=O)(O)O)[C@@H](O)[C@H]1O [5′-ADP, adenosine 5'-diphosphate]
IC50 [2]: 160 ± 20 µM

Molecule: Nc1ncnc2c1ncn2[C@@H]1O[C@H](COP(=O)(O)O)[C@@H](O)[C@H]1O [5′-AMP, adenosine 5'-monophosphate]
IC50 [2]: 113 ± 10 µM

Molecule: Nc1ncnc2c1ncn2[C@@H]1O[C@H](COP(=O)(O)OP(=O)(O)OP(=O)(O)O)[C@@H](O)[C@H]1O [ATP]
reduction in the Vmax (substrate inhibition) ([1]; at 5 mM ATP): 50% | reduction in the Vmax (substrate inhibition) ([1]; at 10 mM ATP): 90% | Kis (substrate inhibition), overall reaction ([1]; calculated for observed substrate inhibition, fit to Equation 3): 2200 µM | k cat, overall reaction [1]: 0.40 ± 0.4 min⁻¹ | Km (EcTsaBDE complex): 640 µM | K m, TsaC reaction (TsaC): 0.13 ± 0.01 mM | k cat, TsaC reaction (TsaC): 7.9 ± 0.2 min⁻¹ | fold lower turnover of t^6A formation than ATPase activity (EcTsaBDE): ~80 fold | fold lower Km for t^6A second step than Km for ATPase activity (EcTsaBDE; 14 μM vs 0.64 mM): 40 fold | Kis, second step with TC-AMP as substrate (EcTsaBDE; TC-AMP 10 μM, fit to Equation 3): 1.8 mM | Kis (substrate inhibition), TsaBDE reaction (EcTsaBDE; TC-AMP 10 μM, calculated for observed substrate inhibition): 1800 µM | k cat, TsaBDE reaction (EcTsaBDE; named ligand as variable substrate): 0.12 ± 0.1 min⁻¹

Molecule: NC(=O)OP(=O)(O)O [CP, carbamoyl phosphate]
Km [3]: 4 to 10 µM

Molecule: EcTsaC (Escherichia coli K-12)
Km [4]: 0.13 ± 0.01 mM | kcat [4]: 0.132 ± 0.00333 s⁻¹ | Km (C[C@@H](O)[C@H](N)C(=O)O): 1.77 ± 0.26 mM | kcat (C[C@@H](O)[C@H](N)C(=O)O): 0.15 ± 0.00667 s⁻¹

Continued, in another order:

Km [1]: 500 µM
Molecule: CCC(O)[C@H](N)C(=O)O (mixture of isomers) [hNV, (±)-3-hydroxynorvaline]

Km [1]: 590 ± 90 µM | K m, TsaC reaction (TsaC): 1.77 ± 0.26 mM | k cat, TsaC reaction (TsaC): 9.0 ± 0.4 min⁻¹
Molecule: C[C@@H](O)[C@H](N)C(=O)O [L-Thr, L-threonine]
k cat, overall reaction [1]: 0.42 ± 0.02 min⁻¹

IC50 [2]: 9.3 ± 1.2 µM
Molecule: Nc1ncnc2c1ncn2[C@@H]1O[C@H](COP(=O)(O)OC(=O)N[C@@H](CO)C(=O)O)[C@@H](O)[C@H]1O [SC-AMP, serine analog of TC-AMP (L-serylcarbamoyl-adenylate)]

Kd [5]: 2200 nM
Molecule: Escherichia coli TsaE (from UniProt P0AF67 1-153) (enzyme; other documents disagree on this pair)
